# According to ChEMBL document CHEMBL1126796, “2-(Alkylamino)nicotinic acid and analogs. Potent angiotensin II antagonists” (J Med Chem, 1993):
# The source made the active and inactive calls. The calls are words filed in the database; no cut-off is given here.
# Legend:
# [1] = test system: Rattus norvegicus; assay: % decrease in blood pressure after 24 hours at a dose of 1 mg/kg in male rats by using Furosemide-treated spontaneous hypertensive model; format: functional
# Method in brief: (§1)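 Male SHR, 20-24 weeks old, pretreated with furosemide 10 mg/kg sc at 22 and 4 h before the experiment; compound dosed orally. Arterial pressure was recorded from an indwelling femoral artery catheter with on-line blood pressure and heart rate analysis. Read-out is % fall in blood pressure at 4 h and at 24 h, ±SEM, with number of rats.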
# [2] = test system: Rattus norvegicus; assay: % decrease in blood pressure after 4 hours at a dose of 1 mg/kg in male rats by using Furosemide-treated spontaneous hypertensive model; format: functional; method in brief: as §1
# [3] = test system: Rattus norvegicus; assay: % decrease in blood pressure after 4 hours at a dose of 0.3 mg/kg in male rats by using Renal artery hypertensive model; IA means inactive; format: functional, organism-based; parameters: dose 0.3 mg/kg
# Method in brief: (§2)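 Male Sprague-Dawley rats (300-350 g) were made hypertensive by renal artery ligation and used on day 6 or 7 after ligation. Arterial pressure was measured from an indwelling femoral artery catheter, with blood pressure and heart rate recorded on line. Read-out is % decrease in blood pressure at 4 h, ±SEM, with number of rats.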
# [4] = test system: Rattus norvegicus; assay: % decrease in blood pressure after 4 hours at a dose of 10 mg/kg in male rats by using Furosemide-treated spontaneous hypertensive model; format: functional; method in brief: as §1
# [5] = test system: Rattus norvegicus; assay: % decrease in blood pressure after 4 hours at a dose of 10 mg/kg in male rats by using Renal artery hypertensive model; format: functional; method in brief: as §2
# [6] = test system: Rattus norvegicus; assay: % decrease in blood pressure after 4 hours in male rats at a dose of 3 mg/kg by using Renal artery hypertensive model; IA means inactive; format: functional, organism-based; parameters: dose 3 mg/kg; method in brief: as §2
# [7] = test system: Rattus norvegicus; assay: % decrease in blood pressure after 24 hours at a dose of 10 mg/kg in male rats by using Furosemide-treated spontaneous hypertensive model; format: functional; method in brief: as §1
# [8] = test system: Rattus norvegicus; assay: % decrease in blood pressure after 4 hours in male rats at a dose of 3 mg/kg administered iv by using Renal artery hypertensive model; IA means inactive; format: functional, organism-based; parameters: dose 3 mg/kg; method in brief: as §2
# [9] = biological target: T1, Type-1 angiotensin II receptor A (Rattus norvegicus, UniProt P25095); assay: Binding affinity against angiotensin II receptor from rat liver
# T1 sequence (P25095 whole entry): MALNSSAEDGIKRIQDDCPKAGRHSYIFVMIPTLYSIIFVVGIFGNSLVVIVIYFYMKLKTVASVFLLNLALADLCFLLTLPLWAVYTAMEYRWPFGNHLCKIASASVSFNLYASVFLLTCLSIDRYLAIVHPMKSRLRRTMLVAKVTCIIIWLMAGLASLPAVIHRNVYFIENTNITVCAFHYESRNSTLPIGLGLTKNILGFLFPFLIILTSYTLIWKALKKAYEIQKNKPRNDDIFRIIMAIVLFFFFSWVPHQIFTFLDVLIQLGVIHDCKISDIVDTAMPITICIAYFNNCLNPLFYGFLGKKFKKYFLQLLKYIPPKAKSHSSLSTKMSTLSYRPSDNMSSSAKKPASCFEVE
# Method in brief: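 Rat liver membranes were incubated with [125I]-saralasin to measure angiotensin II type 1 receptor binding. Nonspecific binding was defined with 1 µM angiotensin.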
# [10] = test system: Rattus norvegicus; assay: % decrease in blood pressure after 4 hours at a dose of 3 mg/kg administered iv in male rats by using Renal artery hypertensive model; IA means inactive; format: functional, organism-based; parameters: dose 3 mg/kg; method in brief: as §2
# [11] = test system: Rattus norvegicus; assay: % decrease in blood pressure after 4 hours at a dose of 30 mg/kg in male rats by using Renal artery hypertensive model; format: functional; method in brief: as §2
# [12] = test system: Rattus norvegicus; assay: % decrease in blood pressure after 4 hours at a dose of 0.3 mg/kg in male rats by using Renal artery hypertensive model; format: functional; method in brief: as §2
# [13] = test system: Rattus norvegicus; assay: % decrease in blood pressure after 4 hours in male rats at a dose of 10 mg/kg by using Renal artery hypertensive model; format: functional; method in brief: as §2
# [14] = test system: Rattus norvegicus; assay: % decrease in blood pressure after 4 hours at a dose of 1 mg/kg in male rats by using Furosemide-treated spontaneous hypertensive model; IA means inactive; format: functional, organism-based; parameters: dose 1 mg/kg; method in brief: as §1
# [15] = test system: Rattus norvegicus; assay: % decrease in blood pressure after 4 hours in male rats at a dose of 0.3 mg/kg by using Renal artery hypertensive model; format: functional; method in brief: as §2
# [16] = Cmax value after oral dose of 3.87 mg/kg; format: ADME, organism-based; parameters: dose 3.87 mg/kg, route oral; settings: in vivo
# Method in brief: (§3)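 Male Sprague-Dawley-derived rats were dosed with compound in normal saline (1 mL/kg), by gavage or as a slow IV bolus into the jugular vein. Heparinized tail-vein blood was taken at 0.25-24 h, extracted liquid-liquid and assayed by reverse-phase HPLC. Cmax is the observed peak concentration and AUC is mean (SEM). F compares oral with IV AUC, corrected for dose and assuming dose proportionality.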
# [17] = Volume of distribution of the terminal phase (= CLp+ plasma elimination rate constant) after intravenous dose of 3.87 mg/kg; format: ADME, organism-based; parameters: dose 3.87 mg/kg, route intravenous; settings: read-out: Vbeta
# Method in brief: (§4)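 Jugular-vein slow iv bolus (normal saline, 1 mL/kg) in male Sprague-Dawley-derived rats. Plasma was sampled via the tail vein at 0.1–24 h and measured by reverse-phase HPLC after liquid-liquid extraction. Central volume was taken as dose divided by plasma concentration at time zero. Terminal-phase volume was derived from clearance and the plasma elimination rate constant.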
# [18] = Area under curve after oral dose of 3.87 mg/kg; format: ADME, organism-based; parameters: dose 3.87 mg/kg, route oral; settings: in vivo; method in brief: as §3
# [19] = Half-life period of compound after intravenous dose of 3.87 mg/kg; format: ADME, organism-based; parameters: dose 3.87 mg/kg, route intravenous; settings: in vivo
# Method in brief: (§5)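 Male Sprague-Dawley-derived rats. Compound was given in normal saline at 1 mL/kg, either as a slow iv bolus into the jugular vein or orally by gavage. Plasma underwent liquid-liquid extraction and reverse-phase HPLC. Terminal elimination half-life and time of observed peak concentration were taken from the profiles.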
# [20] = Tmax value after oral dose of 3.87 mg/kg; format: ADME, organism-based; parameters: dose 3.87 mg/kg, route oral; settings: in vivo; method in brief: as §5
# [21] = test system: Rattus norvegicus; assay: % decrease in blood pressure after 4 hours in male rats at a dose of 0.1 mg/kg by using Renal artery hypertensive model; format: functional; method in brief: as §2
# [22] = Half-life period after oral dose of 3.87 mg/kg; format: ADME, organism-based; parameters: dose 3.87 mg/kg, route oral; settings: in vivo; method in brief: as §5
# [23] = test system: Rattus norvegicus; assay: % decrease in blood pressure after 4 hours in male rats at a dose of 0.03 mg/kg by using Renal artery hypertensive model; format: functional; method in brief: as §2
# [24] = test system: Rattus norvegicus; assay: % decrease in blood pressure after 4 hours at a dose of 3 mg/kg in male rats by using Renal artery hypertensive model; format: functional; method in brief: as §2
# [25] = Volume of distribution of central compartment (= dose+ plasma concentration at time zero) after intravenous dose of 3.87 mg/kg; format: ADME, organism-based; parameters: dose 3.87 mg/kg, route intravenous; settings: read-out: VI; method in brief: as §4
# [26] = Apparent bioavailability after oral dose of 3.87 mg/kg; format: ADME, organism-based; settings: eutheria, in vivo; method in brief: as §3
# [27] = Plasma clearance after intravenous dose of 3.87 mg/kg; format: ADME, organism-based; parameters: dose 3.87 mg/kg, route intravenous; settings: read-out: Clp
# Method in brief: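 Male Sprague-Dawley-derived rats received a slow iv bolus into the jugular vein of the compound in normal saline (1 mL/kg). Tail-vein heparinized blood was drawn from 0.1 to 24 h and assayed by reverse-phase HPLC after liquid-liquid extraction. Total plasma clearance was calculated as dose divided by AUC and reported as mean (SEM).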
# [28] = test system: Rattus norvegicus; assay: % decrease in blood pressure after 4 hours at a dose of 0.3 mg/kg in male rats by using Furosemide-treated spontaneous hypertensive model; format: functional; method in brief: as §1
# [29] = test system: Rattus norvegicus; assay: % decrease in blood pressure after 24 hours at a dose of 0.1 mg/kg in male rats by using Furosemide-treated spontaneous hypertensive model; format: functional; method in brief: as §1
# [30] = test system: Rattus norvegicus; assay: % decrease in blood pressure after 24 hours at a dose of 0.3 mg/kg in male rats by using Furosemide-treated spontaneous hypertensive model; format: functional; method in brief: as §1
# [31] = test system: Rattus norvegicus; assay: % decrease in blood pressure after 4 hours at a dose of 0.1 mg/kg in male rats by using Furosemide-treated spontaneous hypertensive model; format: functional; method in brief: as §1
smiles,measurement,setting,value
CCCN(Cc1ccc(-c2ccccc2-c2nn[nH]n2)cc1)c1nc(C)cnc1C(=O)O,Decrease in blood pressure,[1],18%
same,Decrease in blood pressure,[2],2%
CCCN(Cc1ccc(-c2ccccc2-c2nn[nH]n2)cc1)c1nc(F)ccc1C(=O)O,Decrease in blood pressure,[1],36%
same,Decrease in blood pressure,[2],15%
CCCN(Cc1ccc(-c2ccccc2-c2nn[nH]n2)cc1)c1ncccc1CO,Decrease in blood pressure,[3],inactive
CCCN(Cc1ccc(-c2ccccc2-c2nn[nH]n2)cc1)c1nccc(C)c1C(=O)O,Decrease in blood pressure,[1],15%
same,Decrease in blood pressure,[2],10%
C=CCN(Cc1ccc(-c2ccccc2-c2nn[nH]n2)cc1)c1ncccc1C(=O)O,Decrease in blood pressure,[1],31%
same,Decrease in blood pressure,[2],13%
CCCCc1nc(Cl)c(CO)n1Cc1ccc(-c2ccccc2-c2nnn[nH]2)cc1 [LOSARTAN],Decrease in blood pressure,[4],21%
same,Decrease in blood pressure,[5],27%
same,Decrease in blood pressure,[6],inactive
same,Decrease in blood pressure,[7],34%
CCc1ncc(C(=O)O)c(NCc2ccc(-c3ccccc3-c3nn[nH]n3)cc2)n1.Cl,Decrease in blood pressure,[8],inactive
same,Ki,[9],68.1 nM
same,Decrease in blood pressure,[10],inactive
CCCCc1nc(Cl)c(C(=O)O)n1Cc1ccc(-c2ccccc2-c2nn[nH]n2)cc1 [CARBOXYLIC ACID METABOLITE],Decrease in blood pressure,[5],40%
CCCN(Cc1ccc(-c2ccccc2-c2nn[nH]n2)cc1)c1ncc(F)cc1C(=O)O,Decrease in blood pressure,[1],22%
same,Decrease in blood pressure,[2],6%
CCCCN(Cc1ccc(-c2ccccc2-c2nn[nH]n2)cc1)c1nc(C)ncc1C(=O)O.Cl,Decrease in blood pressure,[11],11%
same,Ki,[9],15.3 nM
CCCN(Cc1ccc(-c2ccccc2-c2nn[nH]n2)cc1)c1ncccc1NS(=O)(=O)C(F)(F)F,Decrease in blood pressure,[12],6%
CCCN(Cc1ccc(-c2ccccc2-c2nn[nH]n2)cc1)c1nnccc1C(=O)O,Decrease in blood pressure,[1],18%
same,Decrease in blood pressure,[2],3%
CCCN(Cc1ccc(-c2ccccc2-c2nn[nH]n2)cc1)c1ncccc1C=O,Decrease in blood pressure,[12],15%
CCOC(=O)c1cnc(CC)nc1NCc1ccc(-c2ccccc2-c2nn[nH]n2)cc1,Decrease in blood pressure,[13],14%
same,Decrease in blood pressure,[11],32%
same,Ki,[9],20.6 nM
CCCN(Cc1ccc(-c2ccccc2-c2nn[nH]n2)cc1)c1ncccc1C(=O)OC,Decrease in blood pressure,[14],inactive
CCCCN(Cc1ccc(-c2ccccc2-c2nn[nH]n2)cc1)c1nccnc1C(=O)O,Decrease in blood pressure,[1],21%
same,Decrease in blood pressure,[2],7%
CCCN(Cc1ccc(-c2ccccc2-c2nn[nH]n2)cc1)c1nc(C)ncc1C(=O)O,Decrease in blood pressure,[13],15%
same,Decrease in blood pressure,[11],18%
same,Ki,[9],2.78 nM
CCc1nc2c(C)cc(C)nc2n1Cc1ccc(-c2ccccc2-c2nnn[nH]2)cc1 [L-158809],Decrease in blood pressure,[1],30%
same,Decrease in blood pressure,[15],25%
same,Cmax,[16],1590 ng/mL
same,Vd,[17],1.78 L/kg
same,AUC,[18],11.14 µg/h/mL
same,half-life,[19],4.5 h
same,Tmax,[20],2 h
same,Ki,[9],0.45 nM
same,Decrease in blood pressure,[21],15%
same,half-life,[22],3.9 h
same,Decrease in blood pressure,[23],8%
same,Decrease in blood pressure,[24],32%
same,Vd,[25],0.41 L/kg
same,bioavailability,[26],66.7%
same,clearance,[27],1.47 mL/min
same,Decrease in blood pressure,[2],32%
CCCCN(Cc1ccc(-c2ccccc2-c2nn[nH]n2)cc1)c1ncccc1C(=O)O,Decrease in blood pressure,[28],14%
same,Decrease in blood pressure,[12],45%
same,Decrease in blood pressure,[29],22%
same,Decrease in blood pressure,[30],40%
same,Decrease in blood pressure,[21],16%
same,Decrease in blood pressure,[31],5%
